Most compounds without a hit are left out; they make up all but 0.79% or so of the library.
bIAP inhibitor: blocks bovine intestinal alkaline phosphatase activity | purified bovine IAP, CDP-star luminescence, 30 min | inhibition, % at 20 µM | 190,000 tested, under 10 active;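 active = over 50% inhibition of intestinal alkaline phosphatase at 20 µM in the single-dose screen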
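Assay system: bovine IAP enzyme; medium: DEA buffer 100 mM, pH 9.8, with MgCl2 1.0 mM, ZnCl2 0.02 mM; doses: 20 µM single dose; incubation: enzyme reaction for 30 min at room temperature; detection: CDP-star luminescence signal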
mIAP inh: blocks mouse intestinal alkaline phosphatase | purified mouse IAP, CDP-Star luminescence, 30 min | inhibition, % at 10 µM | 0.2% of 330,000 active | AID 2806;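 active = inhibition of at least 40% at 10 µM in the primary screen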;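 also: plate controls were DMSO with enzyme for no effect and no enzyme wells for full effect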
hIAP activ: human IAP activation | purified human IAP, CDP-Star luminescence, 30 min; stronger effect = higher value; 1 = vehicle-only enzyme, 0 = enzyme-free background | 0.16% of 330,000 active | activation factor at 10 µM;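 active = activation factor of the enzyme at least 2-fold when tested at 20 µM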
Target sequence (P09923 whole entry, looked up): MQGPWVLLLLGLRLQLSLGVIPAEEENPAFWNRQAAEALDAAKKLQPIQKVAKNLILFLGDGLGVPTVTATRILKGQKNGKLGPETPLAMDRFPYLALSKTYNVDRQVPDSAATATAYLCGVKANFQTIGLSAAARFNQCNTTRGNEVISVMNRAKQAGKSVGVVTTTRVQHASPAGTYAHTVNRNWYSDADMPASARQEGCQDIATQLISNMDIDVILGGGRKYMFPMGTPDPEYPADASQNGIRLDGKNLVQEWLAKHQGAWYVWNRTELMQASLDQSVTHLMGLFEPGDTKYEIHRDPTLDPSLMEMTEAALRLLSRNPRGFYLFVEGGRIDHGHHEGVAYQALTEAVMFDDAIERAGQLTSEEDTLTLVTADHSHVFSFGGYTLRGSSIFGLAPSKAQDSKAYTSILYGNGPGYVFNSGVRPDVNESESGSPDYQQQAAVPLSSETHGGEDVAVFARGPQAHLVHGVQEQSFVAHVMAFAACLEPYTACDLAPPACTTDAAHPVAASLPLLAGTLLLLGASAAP
hIAP block: blocks human intestinal alkaline phosphatase; P09923; purified IAP, CDP-Star luminescence, 30 min; inhibition, % at 10 µM; 0.12% of 330,000 active; AID 2544;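 active = inhibition reaching a set limit with compound at 10 µM in the primary screen, cut at about 35% in these data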;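 also: plate controls were DMSO wells with enzyme for no effect and no-enzyme buffer wells for full effect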
bIAP act: intestinal alkaline phosphatase (bovine) activation. purified bovine IAP, CDP-star luminescence, 30 min; stronger effect = higher value; fold of DMSO-control signal, blank-subtracted. activation factor at 20 µM. 0.17% of 200,000 active;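 active = activation factor of 2 or more at 20 µM, a signal rise over negative controls twice the positive control's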
mIAP act: mouse IAP activation; muIAP, CDP-Star luminescence, 30 min; stronger effect = higher value; 1 = vehicle-only enzyme signal, 0 = enzyme-free wells; AID 2805; 0.24% of 330,000 active; activation factor at 10 µM;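 active = activation factor of at least 2 at 20 µM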
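Assay system: mouse IAP enzyme; reagent: chemiluminescent substrate CDP-Star; dosing: test compounds delivered from DMSO solution; schedule: 30 min at room temperature; measured by: luminescence from enzymatic CDP-Star hydrolysis; controls: DMSO-only wells and no-enzyme negative control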
hIAP act confirm: human IAP activation confirmation. shares compounds with hIAP activ. purified IAP, CDP-Star luminescence, 30 min; stronger effect = lower value. activation (%Activity, negative = activation), % at 8.3 µM. 10% of 880 active;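 active = at least twofold enzyme activation in any of six single-dose repeats, which the averaged readout prints as negative percent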
mIAP inh conf: mouse IAP inhibition confirmation; 4.7% of 11,000 active; inhibition, % at 10 µM; AID 434971; shares compounds with mIAP inh; purified mouse IAP, CDP-Star luminescence, 30 min;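 active = inhibition of at least 40% at 10 µM in either of the two replicates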;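 also: plate controls were DMSO wells with enzyme for no effect and buffer wells lacking enzyme for full effect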
* hit, by the source's call; i = inactive; nt = no result shown.

SMILES | bIAP inhibitor | mIAP inh | hIAP activ | hIAP block | bIAP act | mIAP act | mIAP inh conf | others
CCOC(=O)C1(CCc2ccccc2)CCN(Cc2cccc3cnccc23)CC1 | -13.7 | -1.4 | 1.12 | -11.8 | 1.1 | 1.01 | nt
COc1ccc(CNCCc2c[nH]c3ccccc23)c(OC)c1OC | nt | -5.9 | 1.01 | -0.8 | nt | 1.06 | nt
C=CC[N+]1(C)CC[C@]23c4c5ccc(O)c4O[C@H]2C(=O)CC[C@@]3(O)[C@H]1C5 (some centres not stated) | nt | 1.5 | 1.11 | -10.7 | nt | 0.985 | nt
CCN1C(=O)/C(=C\c2ccc([N+](=O)[O-])s2)C(=O)NC1=S | 46.1 | nt | nt | nt | 0.5 | nt | nt
COc1ccc(OC)c(N2C(=O)/C(=C/c3ccco3)C(=O)NC2=S)c1 | nt | 41.9* | 0.964 | 3.6 | nt | 0.581 | 58.1*
COc1ccc(CNC(C)Cc2cccs2)cc1 (configuration not stated) | -9.8 | -12.0 | 1.06 | -6.1 | 1.1 | 1.12 | nt
COC(=O)C1=C(c2c(C)noc2C)C[C@@H]2CC[C@H]1N2C(=O)N1CCCC1 | nt | 3.1 | 1.01 | -0.7 | nt | 0.969 | nt
CN1C(=O)/C(=C/C=C/c2ccco2)C(=O)NC1=S | nt | 65.7* | 0.936 | 6.4 | nt | 0.343 | 61.5*
Clc1ccc(C(c2ccc(Cl)cc2)n2cc[n+](CC(OCc3ccc(Cl)cc3Cl)c3ccc(Cl)cc3Cl)c2)cc1 (configuration not stated) | nt | i | 1.28 | -28.2 | nt | 16.8* | i
Cc1cccc(N2C(=O)NC(=O)/C(=C\C=C\c3ccco3)C2=O)c1 | nt | 45.2* | 0.979 | 2.1 | nt | 0.548 | 52.7*
CCCCCCOc1ccc(CN2CCN(CCO)CC2)cc1 | -5.5 | 2.3 | 0.95 | 5.0 | 1.1 | 0.977 | nt
O=C1NC(=S)N(c2ccc(F)cc2)C(=O)/C1=C/c1ccco1 | nt | 46.7* | 0.905 | 9.5 | nt | 0.533 | 60.2*
O=C1NC(=O)N(c2ccc3c(c2)OCO3)C(=O)/C1=C/c1ccc(N2CCCC2)o1 | 4.5 | 55.5* | 0.708 | 29.2 | 1 | 0.445 | nt
CC(=O)N1CCN(Cc2ccc(Cl)nc2)CC1 | nt | -3.9 | 1.09 | -9.3 | nt | 1.04 | nt
O=C1NC(=O)N(c2ccccc2)C(=O)/C1=C/C=C/c1ccco1 | nt | 28.3 | 0.998 | 0.2 | nt | 0.717 | nt
Oc1ccc(C[C@H]2NCCc3cc(O)c(O)cc32)cc1O | nt | 62.6* | 0.829 | 17.1 | nt | 0.374 | 76.3*
N#Cc1c(/N=C/c2c(O)n(Cc3ccco3)c(=O)[nH]c2=O)sc2c1CCCC2 | 0.0 | 63.9* | 0.913 | 8.7 | 1 | 0.361 | 71.5*
CCOC(=O)N(C)c1ccc(C(O)(C(=O)OC)C(F)(F)F)cc1 (configuration not stated) | -106.2 | -5.1 | 1.09 | -8.8 | 2.1* | 1.05 | nt
O=c1[nH]c(=O)n(Cc2ccco2)c(O)c1C=NCc1cccs1 | 12.6 | 10.3 | 0.982 | 1.8 | 0.9 | 0.897 | nt
C=CCN1C(=O)/C(=C/c2ccc(Br)s2)C(=O)NC1=S | nt | 42.8* | 1.11 | -11.4 | nt | 0.572 | 52.8*
c1ccc2[nH]c(CCNC3CCCCC3)nc2c1 | -120.5 | 3.6 | 0.985 | 1.5 | 2.2* | 0.964 | nt
FC(F)(F)c1ccc(CN2CCNCC2)cc1 | 8.8 | 9.6 | 0.86 | 14.0 | 0.9 | 0.904 | nt
CCCCOc1ccc(CN2CCN(CCO)CC2)cc1 | 1.3 | 2.8 | 0.634 | 36.6* | 1 | 0.972 | nt | hIAP act confirm=-21.9
Cc1ccc(N2C(=O)NC(=O)/C(=C\C=C\c3ccco3)C2=O)cc1 | nt | 36.0 | 1.02 | -2.3 | nt | 0.64 | nt
CCOc1cc2c(cc1OCC)-n1cccc1C(c1ccccc1OC)NC2 (configuration not stated) | nt | -7.8 | 1.09 | -8.7 | nt | 1.08 | nt
SMILES | bIAP inhibitor | mIAP inh | hIAP activ | hIAP block | bIAP act | mIAP act | mIAP inh conf | others
O=C1NC(=O)N(Cc2ccccc2)C(=O)/C1=C\C=C\c1ccco1 | 4.6 | 37.2 | 1.09 | -8.6 | 1 | 0.628 | nt
COC(=O)C1=C(c2ccc(Cl)c(C(F)(F)F)c2)C[C@@H]2CC[C@H]1N2C | nt | -0.6 | 0.979 | 2.1 | nt | 1.01 | nt
Cc1ccc(N2C(=O)/C(=C/c3ccc(CN(CCC#N)S(C)(=O)=O)o3)C(=O)NC2=S)cc1C | -7.0 | 42.7* | 0.908 | 9.2 | 1.1 | 0.573 | 46.1*
CN1CC(C(=O)c2ccc(Cl)cc2)C(c2ccccc2F)C1 (configuration not stated) | 0.2 | 42.3* | 1.07 | -7.2 | 1 | 0.577 | nt
O=C1NC(=O)N(Cc2ccco2)C(=O)/C1=C/C=C/c1ccco1 | nt | 71.9* | 0.962 | 3.8 | nt | 0.281 | 74.9*
COc1ccc(C(=O)C2CN(C)CC2c2ccc(Cl)cc2)cc1 (configuration not stated) | 4.5 | -6.1 | 1.02 | -1.9 | 1 | 1.06 | nt
O=c1[nH]c(=O)n(-c2ccc(Br)cc2)c(O)c1C=NC(CO)(CO)CO | nt | -6.2 | 0.504 | 49.6* | nt | 1.06 | nt | hIAP act confirm=2.4
O=C1NC(=O)N(c2ccc3c(c2)OCO3)C(=O)/C1=C/c1cccs1 | 2.9 | 72.4* | 0.936 | 6.4 | 1 | 0.276 | 76.5*
Cc1nc2ccccc2n1C1CCN(Cc2nnnn2CCc2ccccc2)CC1 | 6.6 | -0.8 | 0.956 | 4.4 | 0.9 | 1.01 | nt
O=c1[nH]c(=S)n(Cc2ccco2)c(O)c1C=NCc1cccs1 | -12.4 | 61.2* | 1.06 | -5.6 | 1.1 | 0.388 | nt
